# Measurements from article PMC3143253 (Journal of molecular biology, 2011).
# Entries after “also recorded” stand apart in the source; their conditions may differ. No end group written: not given here. *: point of attachment. X1 = CN(C)c1ccc2c(-c3ccc(N4C(=O)CC(*)C4=O)cc3C(=O)[O-])c3ccc(N(C)C)cc3[o+]c2c1
# Tests used:
# [1] = cited from earlier work
# [2] = target: CaM (I-CaM, IAEDANS-labeled CaM-K75C) (Homo sapiens, UniProt P0DP23, K76C); assay: I-CaM fluorescence titration of water-soluble peptides; assay type: binding; details: 0.1 mM CaCl2 versus 0.3 mM EDTA
# [3] = tested on: 15N-labeled Ca^2+-loaded CaM; assay: 1H,15N-HSQC NMR titration of 15N-labeled CaM; assay type: binding; details: Ca^2+-CaM, 310 K
# Solubility = assay type: physicochemical
# [4] = tested on: D/A-CaM (donor/acceptor-labeled CaM); assay: FRET measurements using D/A-CaM; assay type: binding; details: compared with CaMKII-derived peptide; calcium-containing buffer, pH 7.4
# CaM [5] = target: T1, CaM (Homo sapiens, UniProt P0DP23); assay: Isothermal titration calorimetry; assay type: binding; details: 10 mM MOPS, 2 mM CaCl2, 100 mM NaCl, pH 7.4, 30 °C
# CaM [6] = target: T1, CaM; assay: CaM titration to TMR-CLS liposomes, TMR fluorescence; assay type: binding; details: pH 7.4; for association with CaM in 15% POPS liposomes: 15% POPS / 85% POPC liposomes, absence and presence of calcium
# Collisional fluorescence = assay type: binding; details: pH 7.4
# CaM [7] = target: T1, CaM; assay: Overall affinity of CaM for L-selectin cytoplasmic domain; assay type: binding; details: phosphatidylserine content mimics that in the inner leaflet of the cell plasma membrane
# I-CaM = I-CaM (Homo sapiens, UniProt P0DP23, K76C); assay: I-CaM titration to CLS liposomes, Trp315 to IAEDANS energy transfer; assay type: binding
# Procedure, shortened: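 Unlabelled CLS (30 nM) in liposomes was titrated with IAEDANS-labelled cysteine-mutant CaM. Its concentration came from IAEDANS absorbance. Buffer was 10 mM MOPS, 100 mM NaCl, pH 7.4, with 0.3 mM EDTA or 1 mM CaCl2, at 20 °C. Excitation was 295 nm, and Trp quenching was read at 333 nm. Spectra were averaged over 3 scans and corrected with empty liposomes. Kd came from a hyperbolic fit.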
# [8] = Far-UV CD spectroscopy in liposomes; assay type: physicochemical; details: 1 mM MOPS, pH 7.4, 20 °C
# Procedure, shortened: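 CLS reconstituted into large unilamellar vesicles (extruded, 400-nm filter) at about 10 μM in 1 mM MOPS, pH 7.4. Far-UV spectra (190–260 nm) were taken in a 0.1-cm cuvette at 20 °C with 0.2 nm steps and 10 scans each, corrected against empty liposomes. CLS content was measured by Trp emission after dissolving in 2% SDS, against a standard curve.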
compound,measurement,setting,value
NCCCCCCNS(=O)(=O)c1cccc2c(Cl)cccc12 [W-7],membrane binding and surface potential,[1],directly bind to membrane and alter the electrostatic surface potential
ARRLKKGKKSKRSMNDPY [ARR18],effect of calcium on association with CaM,[2],calcium does not influence the association of CaM with ARR18
same,CaM lobes bound,"[3]; 10 mM MOPS, 100 mM NaCl, 5 mM CaCl2, pH 6.3",binds to both the N- and C-lobes of Ca^2+-CaM
same,nature of the binary complex,"[3]; saturating concentrations of ARR18, pH 6.3",dynamic and exist as an ensemble of interconverting conformers
same,solubility in water / aqueous solutions,Solubility,soluble in water up to millimolar concentration
same,conformation of bound CaM,[4],much more extended conformation
same,N (stoichiometry of binding),"CaM [5]; ARR18 316 μM in 10 μl increments into 27.6 μM CaM, one-site model",0.92±0.05
same,ΔH (enthalpy change per mole of ligand),"CaM [5]; ARR18 316 μM into 27.6 μM CaM, one-site model",-0.77 ± 0.07 kcal/mol
same,ΔS (entropy change),CaM [5]; derived from Ka and ΔH,21.7 cal/mol·K
KLDKSFSMIKEGDYNPLFIPVAVMVTAFSGLAFIIWLARRLKKGKKSKRC(X1)MNDPY [TMR-CLS],association with CaM in 15% POPS liposomes,CaM [6],does not bind
same,change in TMR fluorescence emission on addition of CaM,"CaM [6]; 15% POPS liposomes, up to 10 μM CaM, 10 mM MOPS, 100 mM NaCl, 1 mM EDTA or 0.1 mM CaCl2",little change in TMR fluorescence emission
same,effect of NaNO3 on TMR fluorescence (15% POPS versus POPC liposomes),"Collisional fluorescence; 150 mM NaI, increasing NaNO3, 10 mM MOPS, ex 542 nm, em 575 nm",quenched more significantly in 15% POPS liposomes compared to POPC liposomes
KLDKSFSMIKEGDYNPLFIPVAVMVTAFSGLAFIIWLARRLKKGKKSKRSMNDPY [CLS],association with CaM in 15% POPS liposomes,CaM [6],does not associate
same,interaction with CaM (summary),CaM [7],undetectable; also recorded: fails to bind
same,solubility in water / aqueous solutions,Solubility,not soluble in aqueous solutions
same,effect of calcium on interaction with CaM,"I-CaM; CLS in POPC liposomes, CaCl2 versus EDTA",independent of calcium ion
same,quenching of Trp315 fluorescence by I-CaM,"I-CaM; unlabeled CLS in 15% POPS liposomes, pH 7.4",did not produce a significant quenching of Trp315 fluorescence
same,secondary structure by CD,"[8]; POPC and 15% POPS liposomes, minima at 208 and 222 nm",characteristic of the α-helical secondary structure
same,α-helical content in 15% POPS versus POPC liposome,[8]; ellipticity at 222 nm,less α-helical secondary structure in the 15% POPS liposome than in the POPC liposome
same,location of cytoplasmic domain relative to membrane surface,"Collisional fluorescence; POPC liposomes with 0–15% POPS, 20 °C",located closer to the surface of membranes that have higher concentrations of negatively charged lipids
